From ChEMBL document CHEMBL1156663, “11-Hydroxymonocerin from the plant endophytic fungus Exserohilum rostratum” (J Nat Prod, 2008)

Experiments:
KATO3 = test: Cytotoxicity against human KATO3 cells at 20 ug/mL by MTT assay; format: functional, cell-based
HepG2 = test: Cytotoxicity against human HepG2 cells at 20 ug/mL by MTT assay; format: functional, cell-based
SW-620 = test: Cytotoxicity against human SW620 cells at 20 ug/mL by MTT assay; format: functional, cell-based
Plasmodium falciparum = test: Antimalarial activity against multidrug-resistant Plasmodium falciparum K1; format: functional, organism-based
How it was run: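 In vitro microculture radioisotope assay against P. falciparum K1 (multidrug-resistant), parasites maintained in continuous culture; IC50 determined, dihydroartemisinin run as positive control.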

BT-474 = test: Cytotoxicity against human BT474 cells at 20 ug/mL by MTT assay; format: functional, cell-based
CHAGO = test: Cytotoxicity against human CHAGO cells at 20 ug/mL by MTT assay; format: functional, cell-based

| SMILES | Activity (KATO3) | Activity (HepG2) | Activity (SW-620) | IC50 (Plasmodium falciparum) [µM] | Activity (BT-474) | Activity (CHAGO) |
| --- | --- | --- | --- | --- | --- | --- |
| CC[C@@H](OC(C)=O)[C@@H]1C[C@@H]2OC(=O)c3c(cc(OC)c(OC)c3OC(C)=O)[C@@H]2O1 | Not toxic | Not toxic | Not toxic | 9.1 | Not toxic | Not toxic |
| CC[C@@H](O)[C@@H]1C[C@@H]2OC(=O)c3c(cc(OC)c(OC)c3O)[C@@H]2O1 | Not toxic | Not toxic | Not toxic | 7.7 | Not toxic | Not toxic |
| CCC[C@H]1C[C@H]2OC(=O)c3c(cc(OC)c(OC)c3O)[C@H]2O1 [MONOCERIN] | Not toxic | Not toxic | Not toxic | 0.68 | Not toxic | Not toxic |
| CCC[C@@H]1C[C@@H]2OC(=O)c3c(cc(OC)c(OC)c3OC(C)=O)[C@@H]2O1 | Not toxic | Not toxic | Not toxic | 0.82 | Not toxic | Not toxic |
